Measured values as given in ChEMBL document CHEMBL6127074, “Isolation and Characterization of the Cyanobacterial Macrolide Glycoside Moorenaside, an Anti-Inflammatory Analogue of Aurisides Targeting the Keap1/Nrf2 Pathway” (J Nat Prod, 2024).
One block for each molecule: values may come before it. Activity calls are given as the source filed them. The calls are words filed in the database; no cut-off is given here.

Tests used:
[1] = system: Trypanosoma brucei rhodesiense; assay: Antiparasitic activity against Trypanosoma brucei rhodesiense; assay type: functional, organism-based
HEK293 [2] = assay: Activation of Nrf2-ARE pathway in HEK293 cells transfected with firefly luciferase reporter assessed as fold increase in Nrf2 activity at 32 uM incubated for 24 hrs by ARE luciferase reporter gene based microplate reader assay; assay type: cell-based; details: Homo sapiens, filed as activator
How it was run: (§1)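 HEK293 cells stably carrying an ARE-driven firefly luciferase reporter, grown in DMEM with 10% FBS at 37 °C and 5% CO2, seeded 10,000/well and left overnight. Half-log serial dilutions from 32 μM were added, with tBHQ (10 μM) as positive control and 0.5% DMSO as vehicle. Luminescence was read with BriteLite reagent after 24 h and expressed as fold activity; n = 3.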

RAW264.7 [3] = assay: Anti-inflammatory activity in LPS induced mouse RAW264.7 cells assessed as fold increase in Nqo1 transcript level at 32 uM preincubated for 1 hr followed by LPS stimulation and measured after 12 hrs by TaqMan analysis; assay type: functional; details: time 13 hrs
How it was run: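 RAW264.7 cells seeded 175,000/well, given fresh medium, pretreated 1 h with half-log dilutions from 32 μM (0.5% DMSO vehicle), then stimulated with LPS 1 μg/mL for 12 h. Unstimulated wells were run alongside. RNA was extracted and reverse transcribed with oligo(dT), then measured by TaqMan qPCR for Nqo1 and iNos with actin as the endogenous control. Mean ± SD, n = 3, two-tailed unpaired t-test against DMSO + LPS.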

HEK293 [4] = assay: Activation of Nrf2-ARE pathway in HEK293 cells transfected with firefly luciferase reporter assessed as fold increase in Nrf2 activity at 10 uM incubated for 24 hrs by ARE luciferase reporter gene based microplate reader assay; assay type: cell-based; details: Homo sapiens, filed as activator; how it was run: as §1
RAW264.7 [5] = assay: Anti-inflammatory activity in LPS induced mouse RAW264.7 cells assessed as reduction in NO production at 32 uM preincubated for 1 hr followed by LPS stimulation and measured after 24 hrs by Griess reagent based plate reader assay; assay type: functional, cell-based; details: time 25.0 hrs
How it was run: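 RAW264.7 cells seeded 20,000/well, pretreated 1 h with half-log dilutions from 32 μM (0.5% DMSO vehicle), then stimulated with LPS 1 μg/mL. Unstimulated controls were included. After 24 h the supernatant was mixed with Griess reagent and absorbance read at 540 nm. NO was calculated from a nitrite standard curve. Mean ± SD, n = 3, t-test against DMSO + LPS.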

RAW264.7 [6] = assay: Cytotoxicity against mouse RAW264.7 cells at 32 uM incubated for 24 hrs by MTT assay; assay type: toxicity, cell-based; details: raw264.7, 24 h
How it was run: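 RAW264.7 cells seeded 20,000/well and treated for 24 h with half-log dilutions from 32 μM together with LPS 1 μg/mL (0.5% DMSO vehicle). Viability was read by MTT in parallel with the NO assay; mean ± SD, n = 3.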

HEK293 [7] = assay: Cytotoxicity against HEK293 ARE-luc cells at 1 to 32 uM incubated for 24 hrs by MTT assay; assay type: toxicity, cell-based; details: human, hek293, 24 h, dose 1-32 µM
How it was run: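 HEK293 ARE-luc cells seeded 10,000/well and left overnight, then treated with half-log dilutions from 32 μM, tBHQ 10 μM, or 0.5% DMSO for 24 h. Viability was read by MTT; mean ± SD, n = 3.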

HCT-116 = assay: Antiproliferative activity against human HCT-116 cells assessed as cell viability at 32 uM incubated for 48 hrs by MTT assay; details: HCT-116, 48 h
LoVo = assay: Antiproliferative activity against human LoVo cells; assay type: functional, cell-based
KB = assay: Antiproliferative activity against human KB cells; assay type: functional, cell-based

IC50 [1]: 11 µM
Structure (SMILES): CCCCC/C=C/C=C/[C@H]1OC(=O)C[C@@H]2O[C@H](C[C@H](O)C[C@H](C)C[C@@H](O)C1(C)C)C[C@H](O[C@@H]1OC[C@@H](OC)[C@H](O)[C@H]1O)C2(C)C

Structure (SMILES): CO[C@@H]1[C@@H](O)[C@@H](OC)[C@H](O[C@@H]2C[C@H]3O[C@@](O)(C2)[C@H](C)C(=O)O[C@@H](/C=C/C=C/Br)C/C(C)=C/C(=O)C3(C)C)O[C@H]1C
fold change (FC) (HEK293 [2]): 7.7 | fold change (FC) (RAW264.7 [3]): 5 | fold change (FC) (HEK293 [4]): 2.5 | Activity (RAW264.7 [5]): Active | Activity (RAW264.7 [6]): Non-Toxic | Activity (HEK293 [7]): Non-Toxic | viability at 32 µM (HCT-116): 55%

IC50 [1]: 11 µM
Structure (SMILES): C=CCCC/C=C/C=C/[C@H]1OC(=O)C[C@@H]2O[C@H](C[C@H](O)C[C@H](C)C[C@@H](O)C1(C)C)C[C@H](O[C@@H]1OC[C@@H](OC)[C@H](O)[C@H]1O)C2(C)C

IC50 (LoVo): 15 µM | IC50 (KB): 4.3 µM
Structure (SMILES): CO[C@@H]1[C@@H](OC)[C@@H](O)[C@H](O[C@H]2C[C@@]3(O)CC(=O)O[C@@](C)(CC/C=C/C=C/Br)C[C@H](O)[C@@H](C)CC[C@H](O3)[C@@H]2C)O[C@H]1C
